Test results from ChEMBL document CHEMBL1123844, “Synthesis of new antiinflammatory steroidal 20-carboxamides: (20R)- and (20S)-21-(N-substituted amino)-11 beta,17,20-trihydroxy-3,21-dioxo-1,4- pregnadiene” (J Med Chem, 1987).

Key:
[1] = Octanol- water partition coefficient was determined.
Rattus norvegicus [2] = species on record: Rattus norvegicus; assay: Compound was evaluated for antiinflammatory activity in granuloma bioassay and measured as body weight gain; type: functional
Outline: (§1)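 Male Sprague–Dawley rats (100–200 g), acclimated 1 week under controlled lighting. Each rat got one cotton pellet (35 ± 1 mg) loaded with 2 mg steroid in acetone and one vehicle pellet; controls got two vehicle pellets. Rats were killed 7 days later. Readouts: thymus and adrenal weights, initial/final body weight, plasma corticosterone by 3H radioimmunoassay of cardiac blood. Mean ± SEM, n=6, Student's t test.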

Rattus norvegicus [3] = assay: Tested for topical antiinflammatory activity in the croton oil ear edema assay; type: functional; design: concentration or dose not given beside the values
Outline: (§2)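 Male Sprague–Dawley rats (100–200 g), acclimated 1 week. Baseline ear thickness was measured. Steroid at 0.75 mg/ear went to both ears, then 30 min later 50 μL 5% croton oil in acetone. Thickness was remeasured at 5 h. Mean change ± SEM, n=5; % inhibition vs vehicle controls, Student's t test.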

Rattus norvegicus [4] = species on record: Rattus norvegicus; assay: Tested for inhibition of formation of granulation tissue around the cotton pellet treated with steroid; type: functional; design: concentration or dose not given beside the values
Outline: (§3)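 Male Sprague–Dawley rats (100–200 g). Before implantation, the right cotton pellet (35 ± 1 mg) received 2 mg steroid in acetone and the left pellet vehicle only; controls had two vehicle pellets. After 7 days, pellets with granulation tissue were dried at 60 °C for 48 h and weighed. Net dry weight, mean ± SEM, n=6; % inhibition vs vehicle group.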

Rattus norvegicus [5] = species on record: Rattus norvegicus; assay: Tested for inhibition of formation of granulation tissue around the cotton pellet untreated with steroid; type: functional; design: concentration or dose not given beside the values; outline: as §3
Rattus norvegicus [6] = species on record: Rattus norvegicus; assay: Compound was evaluated for antiinflammatory activity in granuloma bioassay and measured as plasma corticosterone weight; type: functional, organism-based; outline: as §1
Rattus norvegicus [7] = species on record: Rattus norvegicus; assay: Tested for inhibition of formation of granulation tissue around the cotton pellet treated with steroid and expressed as net dry weight; type: functional; outline: as §3
Rattus norvegicus [8] = species on record: Rattus norvegicus; assay: Tested for inhibition of formation of granulation tissue around the cotton pellet untreated with steroid and expressed as net dry weight; type: functional; outline: as §3
Rattus norvegicus [9] = assay: Tested for topical antiinflammatory activity in the croton oil ear edema assay and was expressed as mean change in ear thickness of rats; type: functional; outline: as §2
Rattus norvegicus [10] = species on record: Rattus norvegicus; assay: Evaluated for antiinflammatory activity in granuloma bioassay and expressed as relative adrenal weight; type: functional; outline: as §1
Rattus norvegicus [11] = species on record: Rattus norvegicus; assay: Evaluated for antiinflammatory activity in granuloma bioassay and expressed as relative thymus weight; type: functional; outline: as §1

| Partition coefficient [1] | Structure (SMILES) | Body weight gain (Rattus norvegicus [2]) [g] | Inhibition (Rattus norvegicus [3]) [%] | Inhibition (Rattus norvegicus [4]) [%] | Inhibition (Rattus norvegicus [5]) [%] | Plasma corticosterone (Rattus norvegicus [6]) [ng/mL] | Net dry weight (Rattus norvegicus [7]) [mg] | Net dry weight (Rattus norvegicus [8]) [mg] | Mean change (Rattus norvegicus [9]) [mm] | Relative adrenal weight (Rattus norvegicus [10]) [mg 100g-1] | Relative thymus weight (Rattus norvegicus [11]) [mg 100g-1] |
| --- | --- | --- | --- | --- | --- | --- | --- | --- | --- | --- | --- |
| 32.5 | C[C@]12C=CC(=O)C=C1CC[C@@H]1[C@@H]2[C@@H](O)C[C@@]2(C)[C@H]1CC[C@]2(O)[C@@H](O)C(=O)NCc1ccccc1 | 42 | 42.6 | 69.3 | 38.9 | 101 | 24 | 48.4 | 0.265 | 12.4 | 167.1 |
| 26.7 | CCCNC(=O)[C@H](O)[C@@]1(O)CC[C@H]2[C@@H]3CCC4=CC(=O)C=C[C@]4(C)[C@H]3[C@@H](O)C[C@@]21C | 30.2 | 31.9 | 69.3 | 41.2 | 236 | 23.9 | 46.6 | 0.311 | 13.1 | 88.5 |
| – | CCNC(=O)[C@@H](O)[C@@]1(O)CC[C@H]2[C@@H]3CCC4=CC(=O)C=C[C@]4(C)[C@H]3[C@@H](O)C[C@@]21C | 54.7 | 33.8 | 23.1 | -4.9 | 288 | 59.9 | 83.1 | 0.305 | – | – |
| – | CCNC(=O)[C@H](O)[C@@]1(O)CC[C@H]2[C@@H]3CCC4=CC(=O)C=C[C@]4(C)[C@H]3[C@@H](O)C[C@@]21C | 45.7 | 34.6 | 53.3 | 26.7 | 280 | 36.4 | 58.1 | 0.302 | – | – |
| 30 | C[C@]12C=CC(=O)C=C1CC[C@@H]1[C@@H]2[C@@H](O)C[C@@]2(C)[C@H]1CC[C@]2(O)C(=O)CO [PREDNISOLONE] | 55 | 68.6 | 60.6 | 26.6 | 130 | 30.7 | 58.2 | 0.145 | 12.1 | 110.2 |
| 16.3 | CCCNC(=O)[C@@H](O)[C@@]1(O)CC[C@H]2[C@@H]3CCC4=CC(=O)C=C[C@]4(C)[C@H]3[C@@H](O)C[C@@]21C | 56.7 | 23.6 | 57.1 | 39.1 | 164 | 33.4 | 48.3 | 0.353 | 14 | 161.7 |
| 30 | C[C@]12C=CC(=O)C=C1CC[C@@H]1[C@@H]2[C@@H](O)C[C@@]2(C)[C@H]1CC[C@]2(O)[C@H](O)C(=O)NCc1ccccc1 | 55.7 | 21.9 | 20.9 | 5.2 | 298 | 61.6 | 75.2 | 0.361 | 11.8 | 264.2 |

| Structure (SMILES) | Partition coefficient [1] | Body weight gain (Rattus norvegicus [2]) [g] | Inhibition (Rattus norvegicus [3]) [%] | Inhibition (Rattus norvegicus [4]) [%] | Inhibition (Rattus norvegicus [5]) [%] | Plasma corticosterone (Rattus norvegicus [6]) [ng/mL] | Net dry weight (Rattus norvegicus [7]) [mg] | Net dry weight (Rattus norvegicus [8]) [mg] | Mean change (Rattus norvegicus [9]) [mm] | Relative adrenal weight (Rattus norvegicus [10]) [mg 100g-1] | Relative thymus weight (Rattus norvegicus [11]) [mg 100g-1] |
| --- | --- | --- | --- | --- | --- | --- | --- | --- | --- | --- | --- |
| CNC(=O)[C@H](O)[C@@]1(O)CC[C@H]2[C@@H]3CCC4=CC(=O)C=C[C@]4(C)[C@H]3[C@@H](O)C[C@@]21C | 10 | 46 | 33.5 | 75.5 | 48.6 | 321 | 18.9 | 40.8 | 0.307 | 14 | 116.4 |
| CNC(=O)[C@@H](O)[C@@]1(O)CC[C@H]2[C@@H]3CCC4=CC(=O)C=C[C@]4(C)[C@H]3[C@@H](O)C[C@@]21C | 8.6 | 55 | 24.5 | 21.1 | -4.5 | 291 | 61.6 | 82.8 | 0.349 | 16.7 | 247 |
